PvdQ acylase: P. aeruginosa PvdQ acylase inhibition | purified PvdQ acylase, fluorescence plate reader | actives 0.063% (n = 340,000) | AID 488965 | inhibition, % at 10 µM; in the data active = inhibition above about 30%, passing the limit was not always enough; inconclusive = no clear call, values can overlap the other calls;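 note: 0% = vehicle neutral wells and 100% = reference inhibitor wells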
CaV13 ICDI inh: Disruptors of the CACNA1D IQ motif to Ca2+-dependent inactivation inhibitor domain association, primary screening, Förster resonance energy transfer in intact living …; HEK cells, CFP/YFP FRET ICDI-IQ, plate reader, 10 min; percent FRET-ratio fall versus neutral wells; inhibition, % at 12.3 µM; actives 0.098% (n = 340,000); AID 743397;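 active = mean replicate inhibition of at least 30% and at least 1% of replicates passing that level; inconclusive = only one of the two criteria is met; inactive = neither criterion is met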;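 note: 0% = median of the neutral control wells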
Glyco luc inh: blocks N-linked glycosylation in D54 reporter cells; D54 ERlucT glycosylation luciferase reporter, 24 h; percent of 100 nM tunicamycin response; reporter increase, % at 12.5 µM; actives 0.23% (n = 360,000); AID 588692;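 active = mean luciferase reporter signal, scaled so untreated is 0 and the glycosylation-blocking control 100, at or above a set limit in every replicate; inconclusive = mean reaches the limit but not every replicate does; inactive = mean below the limit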;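 note: luciferase carries N-glycosylation sites so blocking glycosylation raises the light; 0% = median of neutral control wells and 100% = median of 100 nM tunicamycin wells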
HSF1 activator: increases HSF-1 driven luciferase reporter signal | NIH3T3-HGL HSF-1 luciferase reporter, MG132, 8 h; 100% = twice DMSO control signal | activation, % at 9 µM | actives 1.7% (n = 300,000) | AID 504408;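 active = mean replicate activation of at least 50% with a set share of replicates each reaching 50%; inconclusive = only one of those two conditions met; inactive = mean below 50% and too few replicates reaching it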;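 note: 0% = median of the neutral control wells and 100% = twice that signal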
PfHsp90 yeast 2: reduces growth (ATP signal) of yeast expressing P. falciparum Hsp90 | actives 0.32% (n = 310,000) | AID 504621 | S. cerevisiae expressing PfHsp90, BacTiter-Glo ATP, 48 h; yeast lacking PDR1 and PDR3 efflux regulators | inhibition, % at 9.4 µM;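 active = every replicate shows inhibition above about 80%, whatever the replicate mean, limit read from the data; inconclusive = mean inhibition reaches the set limit but some replicate falls short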;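 note: 0% = DMSO neutral controls and 100% = 20 µM radicicol positive controls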
T cruzi repl: T. cruzi replication inhibition; inhibition, % (concentration not given with the values); AID 1885; actives 1.4% (n = 300,000); T. cruzi beta-gal in NIH3T3, luminescence, 90 h;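 active = mean inhibition across valid replicates above about 55%, limit read from the data; inconclusive = mean below that limit but half or more replicates reach it; inactive = mean below it, under half of replicates reach it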;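 note: signal also drops with host cell toxicity which is not excluded here; 0% = plate median of DMSO wells and 100% = zero luminescence signal; higher percent means less beta-gal luminescence so fewer parasites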
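Read-out: Parasite load inhibition, % | Test system: Mouse NIH/3T3 fibroblasts infected with β-gal-expressing T. cruzi Tulahuen C4 | Amount: 5,000 cells/well | Medium: DMEM, 2% fetal bovine serum | Signal: GalScreen β-gal luminescence, detergent lysis, 60 min | Timing: 3 h attach, ≥90 h co-culture | Also added: Tulahuen C4 trypomastigotes, 5000/well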
Active calls of the source: *. The list is not random: actives were taken first. Their share in the collection is about 3%.

Screening O=C(Nc1ccccc1N1CCCC1)c1ccc([N+](=O)[O-])cc1Cl returned PvdQ acylase -7.6, CaV13 ICDI inh -0.1, Glyco luc inh 0.7, HSF1 activator 13.8, PfHsp90 yeast 2 -17.1 and T cruzi repl 56.5*.
For COCCN1C[C@@H](CO)O[C@@H](n2cnc3c(NCCCO)ncnc32)C1 the results were CaV13 ICDI inh -2.7 and Glyco luc inh 0.6.
For COCc1cc(C)nc(SCC(=O)Nc2cc(C(F)(F)F)ccc2N2CCOCC2)c1C#N the results were PvdQ acylase -6.1, CaV13 ICDI inh -3.7, Glyco luc inh -4.1, HSF1 activator 1.7, PfHsp90 yeast 2 14.2 and T cruzi repl 67.1*.
`COC(=O)c1ccc2nc(-c3ccc(C#N)cc3)c(Cc3cccc(Cl)c3)n2c1` gave CaV13 ICDI inh -5.0.
Cc1cc(C)n2nc(C(=O)N/N=C/c3c4ccccc4cc4ccccc34)nc2n1 was read as PvdQ acylase -9.0, CaV13 ICDI inh -4.1, Glyco luc inh 2.9, HSF1 activator 188.4*, PfHsp90 yeast 2 -39.1 and T cruzi repl 0.1.
`Fc1ccccc1COc1ccc(-c2nnn(Cc3ccccc3F)n2)cc1` gave PvdQ acylase -6.7, CaV13 ICDI inh -6.0, Glyco luc inh -2.6, HSF1 activator 17.4, PfHsp90 yeast 2 -7.4 and T cruzi repl 4.9.
CC(C)(C)C(=O)Cn1c(=N)n(Cc2ccccc2)c2ccccc21 was read as PvdQ acylase -9.0, CaV13 ICDI inh -4.9, Glyco luc inh -2.0, HSF1 activator 9.6, PfHsp90 yeast 2 18.1 and T cruzi repl 29.8.
`COC(=O)[C@H](CC(C)C)NC(=O)/C=C/[C@H]1O[C@@H](n2ccc(=O)[nH]c2=O)[C@H](O)[C@@H]1O` gave CaV13 ICDI inh -3.4 and Glyco luc inh 1.5.
Screening Cc1ccc(N=CC2=C(O)CC(c3ccco3)CC2=O)cc1 (stereo not given) returned PvdQ acylase -6.8, CaV13 ICDI inh -4.1, Glyco luc inh 0.8, HSF1 activator 72.2*, PfHsp90 yeast 2 -8.8 and T cruzi repl -4.2.
For Cc1c(Cl)sn(-c2ccc(Cl)cc2)c1=O the results were PvdQ acylase 2.2, CaV13 ICDI inh -6.4, Glyco luc inh -9.5 and PfHsp90 yeast 2 110.9*.
For COc1cc(/C=N/NC(=O)c2cccs2)ccc1OCc1ccccc1 the results were PvdQ acylase 17.3, CaV13 ICDI inh -5.9, Glyco luc inh -1.1, HSF1 activator 41.3, PfHsp90 yeast 2 9.5 and T cruzi repl -0.7.
`O[C@@H](Cc1ccccc1)[C@@H](/C=C/c1ccccc1)N(Cc1ccccc1)Cc1ccccc1` gave CaV13 ICDI inh -2.8.
Fc1cccc(Cl)c1CNc1ccc(N2CCCC2)cc1 was read as PvdQ acylase -12.5, CaV13 ICDI inh -4.4, Glyco luc inh 0.5, HSF1 activator -18.1, PfHsp90 yeast 2 -9.0 and T cruzi repl 94.4*.
`OC(c1ccccc1)(c1nc(-c2ccc(Cl)cc2)cs1)C(F)(F)F` (stereo not given) gave CaV13 ICDI inh -5.3 and Glyco luc inh 2.1.
`Cc1cc2c(c(=O)o1)[C@@]1(C(=O)N(C)c3ccccc31)C1=C(CCCC1=O)O2` gave CaV13 ICDI inh -7.9.
CCCCN1C(=O)C(CC(=O)NCCCN(C)C)CC(C(=O)N2CCCCCC2)=C1C (stereo not given) was read as CaV13 ICDI inh -11.2.
CCCc1c(-c2ccc(F)cc2)ncn1Cc1ccccc1OC was read as CaV13 ICDI inh -9.5.
Screening COc1cc(Cl)c(C)cc1NC(=O)CSc1ccc(C)cc1 returned PvdQ acylase -11.3, CaV13 ICDI inh -7.9, Glyco luc inh -0.5, HSF1 activator 80.3*, PfHsp90 yeast 2 -32.7 and T cruzi repl 8.6.
For O=C(CSc1nnc2c(Cl)cc(C(F)(F)F)cn12)N(Cc1ccccc1)Cc1ccccc1 the results were PvdQ acylase -1.8, CaV13 ICDI inh -5.9, Glyco luc inh -1.3, HSF1 activator 104.7*, PfHsp90 yeast 2 -18.4 and T cruzi repl 7.5.
For O=C1c2ccccc2NC(c2ccccc2)N1/N=C/c1ccccc1 (stereo not given) the results were PvdQ acylase -3.7, Glyco luc inh -13.8, HSF1 activator 43.2, PfHsp90 yeast 2 9.4 and T cruzi repl 1.0.
`COc1cc(/C=N/NC(=O)c2ccncc2)ccc1OC(C)=O` gave PvdQ acylase -14.5, CaV13 ICDI inh -18.5, Glyco luc inh 0.2, HSF1 activator 2.6, PfHsp90 yeast 2 -18.3 and T cruzi repl -8.2.
For O=C(N/N=C/c1sc(N2CCOCC2)nc1-c1ccccc1)c1ccc(O)cc1 the results were PvdQ acylase -10.5, CaV13 ICDI inh -3.9, Glyco luc inh 23.9, HSF1 activator inconclusive, PfHsp90 yeast 2 31.9 and T cruzi repl -5.7.
Cc1ccc(O)c(C(=O)c2cnc3c(c2)CN(CCC(C)C)C(=O)N3)c1 was read as PvdQ acylase -5.4, Glyco luc inh -1.0, HSF1 activator 120.1* and T cruzi repl 4.0.
Screening CCOC(=O)c1ccc(N2C(=O)C=CC2=O)cc1 returned PvdQ acylase -15.9, Glyco luc inh -0.5, HSF1 activator 4.3, PfHsp90 yeast 2 130.2* and T cruzi repl 33.4.
Cc1cccc(C)c1NC(=S)N(Cc1ccccc1)Cc1cccnc1 was read as PvdQ acylase 10.4, CaV13 ICDI inh -6.2, Glyco luc inh 2.3, HSF1 activator 18.9, PfHsp90 yeast 2 -14.4 and T cruzi repl 79.2*.
`CCn1ncc2c(=O)c(C(=O)c3ccccc3)c[nH]c21` gave CaV13 ICDI inh -4.6.
For CSC(=S)NN=C(C)c1cccc(C)n1 the results were PvdQ acylase -1.7, CaV13 ICDI inh -6.3, Glyco luc inh -7.6 and PfHsp90 yeast 2 104.5*.
For Nc1ccn([C@@H]2O[C@H](C(=O)N[C@H](Cc3ccccc3)C(=O)N3CCSC3)[C@@H](O)[C@H]2O)c(=O)n1 the results were CaV13 ICDI inh -10.3.
Screening N/C(=N\OC(=O)COc1ccc(Cl)cc1Cl)c1cccnc1 returned PvdQ acylase 11.7, CaV13 ICDI inh -4.0, Glyco luc inh -2.1, HSF1 activator 92.8*, PfHsp90 yeast 2 -3.1 and T cruzi repl 2.4.
CCCc1nc2ccc(NC(=O)c3cccs3)cc2c(=O)n1Cc1ccccc1Cl was read as PvdQ acylase -9.2, Glyco luc inh -4.6, HSF1 activator 61.3*, PfHsp90 yeast 2 -9.3 and T cruzi repl 39.6.
Screening COc1ccc(CN(C(=O)Cc2cccs2)C(C(=O)NC2CCCC2)c2ccncc2)cc1 (stereo not given) returned PvdQ acylase -11.0, CaV13 ICDI inh -9.3, Glyco luc inh -0.8, HSF1 activator 7.8, PfHsp90 yeast 2 -3.3 and T cruzi repl 66.0*.
